Assay results from ChEMBL document CHEMBL4219069, “In silico studies, synthesis and pharmacological evaluation to explore multi-targeted approach for imidazole analogues as potential cholinesterase inhibitors with neuroprotective role for Alzheimer's disease” (Bioorg Med Chem, 2018).
The source made the active and inactive calls. No cut-off for these calls is given here.

Key:
[1] = target: Cholinesterase (Equus caballus) (UniProt P81908); assay: Inhibition of equine serum BChE at 10 uM using S-butyrylthiocholine chloride as substrate preincubated for 15 mins followed by substrate addition and measured for 45 mins by Ellmans microplate assay
Sequence of Cholinesterase (Equus caballus) (P81908 whole entry): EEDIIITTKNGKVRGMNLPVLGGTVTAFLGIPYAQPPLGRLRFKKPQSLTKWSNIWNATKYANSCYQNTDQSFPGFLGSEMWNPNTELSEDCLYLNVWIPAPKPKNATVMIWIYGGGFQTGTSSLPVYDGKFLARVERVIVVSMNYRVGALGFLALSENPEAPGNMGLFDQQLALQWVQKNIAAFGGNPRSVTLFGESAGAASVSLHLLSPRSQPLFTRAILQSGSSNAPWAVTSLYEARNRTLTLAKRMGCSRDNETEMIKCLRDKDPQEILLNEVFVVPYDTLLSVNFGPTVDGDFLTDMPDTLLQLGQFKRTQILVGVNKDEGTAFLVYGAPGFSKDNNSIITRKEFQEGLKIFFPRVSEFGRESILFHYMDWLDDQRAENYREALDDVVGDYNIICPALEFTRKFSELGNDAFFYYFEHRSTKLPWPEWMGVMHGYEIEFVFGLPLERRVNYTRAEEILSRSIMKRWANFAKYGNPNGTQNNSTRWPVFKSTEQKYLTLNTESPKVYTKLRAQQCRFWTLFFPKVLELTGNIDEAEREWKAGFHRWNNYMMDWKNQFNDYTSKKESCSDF
How it was run: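 BuChE Ellman microplate assay at single 10 µM concentration: 0.1 M sodium phosphate buffer pH 8, sample in DMSO (1% final DMSO), 15 min room-temperature preincubation, then DTNB and S-butyrylthiocholine chloride; absorbance at 412 nm for 45 min, corrected by enzyme-free blanks. Quadruplicate, repeated at least twice; percent inhibition ± SD.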

[2] = system: Brain; assay: Antioxidant activity in brain homogenate (unknown origin) assessed as decrease in TBARS formation by UV-visible spectrophotometric method; assay type: functional, tissue-based
How it was run: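 Brain tissue homogenate mixed with test sample at five concentrations, SDS, 20% acetic acid and […], then heated at 95°C for 60 min. After cooling, the chromogen was extracted into butanol:pyridine (15:1) and centrifuged. Absorbance of the organic layer was read at 532 nm against a blank, in duplicate. % inhibition of TBARS = (Abs control − Abs sample)×100/Abs control.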

[3] = target: Acetylcholinesterase (Electrophorus electricus, UniProt O42275); assay: Inhibition of electric eel AChE using acetylthiocholine iodide as substrate preincubated for 15 mins followed by substrate addition and measured for 45 mins by Ellmans microplate assay
Sequence of Acetylcholinesterase (Electrophorus electricus, UniProt O42275) (O42275 whole entry): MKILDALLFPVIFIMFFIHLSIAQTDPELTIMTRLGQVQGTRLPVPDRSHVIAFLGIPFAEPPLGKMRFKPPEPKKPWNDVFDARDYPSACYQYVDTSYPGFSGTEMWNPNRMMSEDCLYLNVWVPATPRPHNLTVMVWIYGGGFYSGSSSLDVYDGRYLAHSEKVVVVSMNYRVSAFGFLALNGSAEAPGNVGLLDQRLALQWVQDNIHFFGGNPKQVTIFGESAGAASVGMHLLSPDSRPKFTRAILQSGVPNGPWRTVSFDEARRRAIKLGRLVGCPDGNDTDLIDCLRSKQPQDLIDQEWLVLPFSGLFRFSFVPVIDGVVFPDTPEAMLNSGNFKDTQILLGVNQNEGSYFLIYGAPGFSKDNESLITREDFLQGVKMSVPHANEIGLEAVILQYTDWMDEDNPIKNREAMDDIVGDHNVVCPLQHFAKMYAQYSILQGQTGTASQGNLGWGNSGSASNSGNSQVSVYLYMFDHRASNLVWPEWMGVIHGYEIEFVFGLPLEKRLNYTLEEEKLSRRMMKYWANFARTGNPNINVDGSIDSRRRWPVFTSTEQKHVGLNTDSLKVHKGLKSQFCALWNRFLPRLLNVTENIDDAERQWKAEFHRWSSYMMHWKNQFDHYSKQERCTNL

[4] = system: Mus musculus; assay: Toxicity in Swiss albino mouse assessed as effect on autonomic reflexes at 800 mg/kg, po administered for 14 consecutive days; assay type: organism-based; conditions: in vivo
How it was run: (§1)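 Acute oral toxicity per OECD-423 in Swiss albino mice (20–25 g), 3 male + 3 female per group, acclimatized 15 days; suspension in water with 1% w/v sodium carboxymethylcellulose, given p.o. at 900 then 800 mg/kg. Clinical signs, behaviour (awareness, mood, CNS excitation/depression, autonomic reflexes) and mortality observed at 15 min–72 h and up to 14 days.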

[5] = system: Mus musculus; assay: Toxicity in Swiss albino mouse assessed as CNS excitation at 800 mg/kg, po administered for 14 consecutive days; assay type: organism-based; conditions: in vivo; how it was run: as §1
[6] = system: Mus musculus; assay: Toxicity in Swiss albino mouse assessed as mortality at 800 mg/kg, po administered for 14 consecutive days; assay type: organism-based; conditions: in vivo; how it was run: as §1
[7] = system: Mus musculus; assay: Toxicity in Swiss albino mouse assessed as effect on awareness at 800 mg/kg, po administered for 14 consecutive days; assay type: organism-based; conditions: in vivo; how it was run: as §1
[8] = system: Mus musculus; assay: Reversal of scopolamine-induced memory impairment in Swiss albino mouse assessed as decrease in transfer latency time at 50 to 100 mg/kg, po administered for 8 days followed by scopolamine challenge after 60 mins of last dose measured after 45 mins by elevated plus maze test; assay type: functional, organism-based
How it was run: (§2)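 Swiss albino mice (20–25 g, both sexes) were acclimatized 15 days and had five 5-min baseline trials on the elevated plus maze. Oral vehicle, test or piracetam (200 mg/kg) was given for 8 days. Scopolamine 0.4 mg/kg i.p. followed 1 h after the last dose. Training started 45 min later: each mouse was placed at the open-arm end facing away, and transfer latency was timed until all four legs entered a closed arm.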

[9] = system: Mus musculus; assay: Toxicity in Swiss albino mouse assessed as CNS depression at 800 mg/kg, po administered for 14 consecutive days; assay type: organism-based; conditions: in vivo; how it was run: as §1
[10] = system: Mus musculus; assay: Toxicity in Swiss albino mouse assessed as effect on mood at 800 mg/kg, po administered for 14 consecutive days; assay type: organism-based; conditions: in vivo; how it was run: as §1
[11] = system: Mus musculus; assay: Toxicity in Swiss albino mouse assessed as effect on behavior at 800 mg/kg, po administered for 14 consecutive days; assay type: organism-based; conditions: in vivo; how it was run: as §1
[12] = target: Cholinesterase (Equus caballus, UniProt P81908); assay: Inhibition of equine serum BuChE using S-butyrylthiocholine chloride as substrate preincubated for 15 mins followed by substrate addition and measured for 45 mins by Ellmans microplate assay
Sequence of Cholinesterase (P81908 whole entry): as the sequence (P81908 whole entry) above

[13] = Toxicity in Swiss albino mouse assessed as mortality at 900 mg/kg, po administered for 14 consecutive days; assay type: organism-based; conditions: in vivo; how it was run: as §1
[14] = system: Mus musculus; assay: Reversal of scopolamine-induced memory deficit in Swiss albino mouse assessed as increase in step down latency time at 50 to 100 mg/kg, po administered for 8 days followed by scopolamine challenge by step down inhibitory avoidance test; assay type: functional, organism-based
How it was run: (§3)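 Done after the EPM session in the same mouse groups: oral test dosing for 8 days, then scopolamine 0.4 mg/kg i.p. Training used Cook's pole apparatus, a wooden platform on a bronze-bar grid, with each mouse placed on the platform and allowed to step down. 24 h later the mouse was lowered onto the platform and step-down latency was timed. Dunnett post-test was applied.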

[15] = system: Mus musculus; assay: Reversal of scopolamine-induced memory impairment in Swiss albino mouse assessed as decrease in transfer latency time at 200 mg/kg, po administered for 8 days followed by scopolamine challenge after 60 mins of last dose measured after 45 mins by elevated plus maze test; assay type: functional, organism-based
How it was run: (§4)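 Swiss albino mice (20–25 g, both sexes), dosed p.o. once daily for eight days; scopolamine HBr 0.4 mg/kg i.p. given 1 h after the last dose. Transfer latency on elevated plus maze (open to closed arm, all four legs) recorded 45 min after scopolamine, after five 5-min pre-trials. Step-down latency on Cook's pole apparatus measured 24 h after training. Dunnett post-test.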

[16] = system: Mus musculus; assay: Reversal of scopolamine-induced memory deficit in Swiss albino mouse assessed as increase in step down latency time at 200 mg/kg, po administered for 8 days followed by scopolamine challenge by step down inhibitory avoidance test; assay type: functional, organism-based; how it was run: as §4
[17] = target: Acetylcholinesterase (Homo sapiens, UniProt P22303); assay: Inhibition of AChE (unknown origin)
Sequence of Acetylcholinesterase (Homo sapiens, UniProt P22303) (P22303 whole entry): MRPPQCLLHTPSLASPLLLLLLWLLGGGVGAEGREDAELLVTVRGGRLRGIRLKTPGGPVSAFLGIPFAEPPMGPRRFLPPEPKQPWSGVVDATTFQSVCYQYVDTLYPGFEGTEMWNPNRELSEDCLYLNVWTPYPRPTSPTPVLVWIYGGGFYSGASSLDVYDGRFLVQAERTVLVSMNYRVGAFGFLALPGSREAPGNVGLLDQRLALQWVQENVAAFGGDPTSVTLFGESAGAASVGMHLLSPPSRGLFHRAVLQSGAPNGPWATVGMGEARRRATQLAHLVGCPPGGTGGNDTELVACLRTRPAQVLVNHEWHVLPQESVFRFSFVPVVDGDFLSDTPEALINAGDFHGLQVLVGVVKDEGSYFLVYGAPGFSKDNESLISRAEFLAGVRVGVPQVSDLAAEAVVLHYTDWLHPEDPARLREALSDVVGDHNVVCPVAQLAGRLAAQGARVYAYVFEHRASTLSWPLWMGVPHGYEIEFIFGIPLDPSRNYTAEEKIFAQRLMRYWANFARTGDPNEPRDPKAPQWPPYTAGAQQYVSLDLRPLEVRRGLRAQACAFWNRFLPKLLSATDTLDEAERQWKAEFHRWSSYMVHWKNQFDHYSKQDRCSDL

[18] = system: Mus musculus; assay: Reversal of scopolamine-induced memory impairment in Swiss albino mouse assessed as decrease in transfer latency time at 50 mg/kg, po administered for 8 days followed by scopolamine challenge after 60 mins of last dose measured after 45 mins by elevated plus maze test; assay type: functional, organism-based; how it was run: as §2
[19] = system: Mus musculus; assay: Reversal of scopolamine-induced memory deficit in Swiss albino mouse assessed as increase in step down latency time at 50 mg/kg, po administered for 8 days followed by scopolamine challenge by step down inhibitory avoidance test; assay type: functional, organism-based; how it was run: as §3

Structure (SMILES) | inhibition [1] | IC50 [2] [µM] | further results
c1ccc(-c2nc(-c3ccccc3)c(-c3ccccc3)[nH]2)cc1 | inactive | 106 | 
COc1cc(-c2nc(-c3ccccc3)c(-c3ccccc3)[nH]2)cc(OC)c1OC | 81.3% | 61.3 | IC50 [3]: Not Active; Activity [4]: Non-Toxic; Activity [5]: Non-Toxic; Activity [6]: Non-Toxic; Activity [7]: Non-Toxic; Activity [8]: Active; Activity [9]: Non-Toxic; Activity [10]: Non-Toxic; Activity [11]: Non-Toxic; IC50 ([12]; read-out: IC50): 4.99 µM; mortality at 14 days [13]: 50%; Activity [14]: Active
NC(=O)CN1CCCC1=O |  |  | Activity [15]: Active; Activity [16]: Active
Oc1ccccc1-c1nc(-c2ccccc2)c(-c2ccccc2)[nH]1 | 13.7% | 101 | 
COc1ccc(-c2nc(-c3ccccc3)c(-c3ccccc3)[nH]2)cc1OC | inactive | 94 | 
CCc1nn(CCCN2CCN(c3cccc(Cl)c3)CC2)c(=O)n1CCOc1ccccc1 [NEFAZODONE] |  |  | IC50 [17]: 1.04 µM
Oc1ccc(-c2nc(-c3ccccc3)c(-c3ccccc3)[nH]2)cc1 | inactive | 62.4 | 
Oc1cccc(-c2nc(-c3ccccc3)c(-c3ccccc3)[nH]2)c1 | inactive | 61.8 | IC50 ([3]; read-out: IC50): 5.33 µM; Activity [18]: Active; IC50 [12]: Not Active; Activity [19]: Active
Oc1ccc(-c2nc(-c3ccccc3)c(-c3ccccc3)[nH]2)cc1O | 79.5% | 59.4 | 
CCCCOc1ccc(C(=O)CCN2CCCCC2)cc1 [DYCLONINE] |  |  | IC50 [17]: 0.181 µM
COc1cccc(-c2nc(-c3ccccc3)c(-c3ccccc3)[nH]2)c1 | 19.2% | 86.5 | 
COc1cc(-c2nc(-c3ccccc3)c(-c3ccccc3)[nH]2)cc(OC)c1O | inactive | 264 | 
O=C1O[C@H]([C@@H](O)CO)C(O)=C1O [ASCORBIC ACID] |  | 38.8 | 
c1ccc(-c2nc[nH]c2-c2ccccc2)cc1 | 13% | 93.2 | 
